Compound activity: PubChem, The Scripps Research Institute Molecular Screening Center
Sampled rows, rich in hits. Any-hit rate of the full collection: about 2.4%.
NPY-Y1 PAM-ag: potentiators or agonists of human neuropeptide Y receptor Y1; activation, % at 3.6 µM; NPY-Y1 expressing cells, potentiator/agonist activation; AID 1304; P25929; actives 0.37% (n = 220,000); in the data active means activation above about 33%, passing the limit was not always enough;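 further: cells stimulated with NPY at EC10 then isoproterenol at EC100; 0% = low agonist plus stimulus and 100% = saturating agonist plus stimulus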
S1P4 agonist: human S1P4 receptor agonism; O95977; S1P4-expressing cell line, agonist reporter assay; activation, % at 4.98 µM; actives 0.35% (n = 220,000); AID 1509; in the data active means activation above about 11%;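 further: 0% = DMSO vehicle and 100% = reference agonist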
S1P4 antagonist: blocks the human S1P4 receptor; O95977; S1P4-expressing cells, antagonist mode, reporter read-out; actives 0.26% (n = 220,000); AID 1510; inhibition, % at 4.98 µM; in the data active means inhibition above about 29%;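 further: 0% = wells stimulated with agonist and 100% = vehicle wells without agonist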
NPY Y2 blocker: antagonists of human neuropeptide Y receptor Y2; NPY-Y2 expressing cells, antagonist mode; inhibition, % at 2.7 µM; actives 0.99% (n = 140,000); AID 793; in the data active means inhibition above about 17%;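 further: 0% = vehicle with agonist challenge and 100% = reference antagonist with challenge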
Target sequence (P49146 whole entry, looked up): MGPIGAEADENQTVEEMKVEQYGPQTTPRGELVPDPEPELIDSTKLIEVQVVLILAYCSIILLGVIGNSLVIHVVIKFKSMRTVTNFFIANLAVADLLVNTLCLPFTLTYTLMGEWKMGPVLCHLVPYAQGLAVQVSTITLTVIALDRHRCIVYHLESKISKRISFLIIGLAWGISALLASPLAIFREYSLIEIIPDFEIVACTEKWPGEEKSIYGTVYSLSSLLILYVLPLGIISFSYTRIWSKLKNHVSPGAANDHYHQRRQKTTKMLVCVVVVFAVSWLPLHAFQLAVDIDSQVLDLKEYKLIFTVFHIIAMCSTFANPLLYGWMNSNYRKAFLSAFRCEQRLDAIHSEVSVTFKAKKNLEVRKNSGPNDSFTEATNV
NPY-Y1 antag: NPY-Y1 (human) receptor antagonism. P25929. HEK293-CNG Y1 cells, membrane potential fluorescence; NPY at EC95, then isoproterenol. inhibition, % at 3.6 µM. actives 1% (n = 200,000). AID 1040;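 active means inhibition above the campaign mean inhibition of all tested compounds plus 3 SD, cut at about 20% in these data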;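 further: 0% = DMSO wells given NPY plus isoproterenol and 100% = isoproterenol alone without NPY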
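Test system: HEK293 cells co-expressing NPY Y1 receptor and cyclic-nucleotide gated channel; Also added: NPY (25 nM), isoproterenol (1 µM), Ro 20-1724 (25 µM); Compound dosing: one concentration, 3.6 µM, in 0.4% DMSO; Timing: dye 3 h, compound 60 min room temperature, stimulation 45 min; Technique: Membrane-potential fluorescent dye readout.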
NPY-Y2 PAM-ag: potentiates or activates human NPY-Y2 receptor | P49146 | activation, % at 3.6 µM | cells expressing NPY-Y2, potentiator/agonist read-out | actives 0.45% (n = 220,000) | AID 1359; in the data active means activation above about 27%;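 further: cells stimulated with NPY near EC25 plus isoproterenol at EC100; 0% = vehicle plus submaximal agonist and 100% = vehicle plus saturating agonist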
S1P4 antag conf: human S1P4 antagonism, confirmation; shares compounds with S1P4 antagonist; actives 71% (n = 520); inhibition, % at 4.98 µM; S1P4-expressing cell line, antagonist mode, reporter read-out; in the data active means inhibition above about 30%
S1P1 antagonist: blocks human S1P1, counter-screen for S1P4 antagonists | shares compounds with S1P4 antagonist | cell-based S1P1 antagonist counterscreen, inhibition | inhibition, % at 4.98 µM | actives 37% (n = 520) | AID 1564; in the data active means inhibition above about 40%;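 further: receptor stimulated with S1P near its EC80; 0% = agonist stimulated wells and 100% = vehicle only wells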
Numbers without * were called inactive; · = not tested or not shown.

SMILES	NPY-Y1 PAM-ag	S1P4 agonist	S1P4 antagonist	NPY Y2 blocker	NPY-Y1 antag	NPY-Y2 PAM-ag	S1P4 antag conf	S1P1 antagonist
CCc1nnc(N/N=C/c2ccccc2Cl)n1N	-5	-1	40*	1	5	-12	4	-3
CN(CCC#N)C(=O)COC(=O)c1ccccc1C(=O)c1ccc(Cl)c([N+](=O)[O-])c1	15	-2	55*	·	-3	0	112*	53*
COc1ccc(NC(=O)Cn2ncc(Cl)c(Cl)c2=O)cc1S(=O)(=O)N1CCOCC1	8	3	33*	-1	2	1	27	12
COc1cc(OC)c(NC(=O)c2ccccc2F)cc1Cl	-8	-1	2	·	9	-3	·	·
CC1(C)CC(=O)N(CC(=O)NCc2ccc(F)cc2)c2ccccc2S1(=O)=O	3	-1	-5	0	-1	-11	·	·
CCc1ccccc1NC(=O)CN(C)C(=O)Cn1ncc(Cl)c(Cl)c1=O	27	2	38*	0	-4	7	107*	57*
O=C(COC(=O)CC(NC(=O)c1ccccc1Cl)c1ccccc1)Nc1cccc(F)c1 (configuration not stated)	5	7	-16	0	3	-4	·	·
Cn1cnc([N+](=O)[O-])c1S(=O)(=O)c1cccc(Cl)c1	-52	4	48*	4	0	-15	47*	63*
O=[N+]([O-])c1cnc(Sc2ccncn2)s1	-10	1	35*	·	·	-39	116*	112*
O=C(CN1CCCc2ccccc21)N/N=C/c1ccc(O)cc1O	1	1	-4	-1	1	8	·	·
O=C(Nc1ccc(N2CCCC2)c(Cl)c1)c1ccco1	0	-1	-18	0	0	-3	·	·
COc1cc(NC(=S)NCCc2ccccc2)c(OC)cc1NC(=O)CC(C)C	3	0	-3	·	-4	-5	·	·
CCOC(=O)C1=C(C)NC2=C(C(=O)CC(C)(C)C2)C1c1ccc(O)c(OCC)c1 (configuration not stated)	-15	0	9	·	·	-40	·	·
COc1ccc(C(=O)/C(=C\c2ccco2)N2C=CC=CC2=C(C#N)C#N)cc1	17	-3	70*	2	-1	-1	117*	41*
COc1cc(OC)cc(C(=O)N2CCC(N3CCCCCC3)CC2)c1	-9	0	3	2	2	-2	·	·
Cc1ccc(/C=C/C(=O)c2nc3ccccc3[nH]2)cc1	-19	2	29*	5	3	-7	81*	-6
N=c1n(CCN2CCCCC2)c2ccccc2n1CC(O)c1ccco1 (configuration not stated)	-10	-1	15	·	·	-14	·	·
Cc1nc2c(=O)n(C)c(=O)n(C)c2nc1Cl	3	0	49*	1	-4	0	94*	51*
CCOC(=O)N1C/C(=C\c2ccccc2)C(=O)/C(=C/c2ccccc2)C1	5	-1	43*	·	·	-22	116*	-24
CCCC(=O)N1CCN(c2ccc(NC(=O)c3ccc([N+](=O)[O-])o3)cc2)CC1	-5	-2	78*	·	0	-2	101*	84*
CCC(Sc1nncn1C)C(=O)Nc1nnc(-c2ccccc2Cl)s1 (configuration not stated)	15	-1	33*	1	5	13	28	5
COc1cc(NC2CCCCC2O)c2nc(-c3ccc(Cl)cc3)ccc2c1 (configuration not stated)	-4	0	30*	·	·	-12	65*	62*
Cc1ccc(C(=O)OCn2ncc(Cl)c(Cl)c2=O)cc1	14	-4	111*	6	-3	2	115*	63*
CCOC(=O)C(C)Sc1nnc(Cn2c(=O)sc3ccccc32)n1-c1ccccc1 (configuration not stated)	0	-1	-12	3	1	-8	·	·
Cc1ccc(-c2nc(NC(=O)c3nn(C)cc3[N+](=O)[O-])sc2C)cc1	-8	-8	78*	-3	2	0	115*	-10
SMILES	NPY-Y1 PAM-ag	S1P4 agonist	S1P4 antagonist	NPY Y2 blocker	NPY-Y1 antag	NPY-Y2 PAM-ag	S1P4 antag conf	S1P1 antagonist
CC(C)c1nnc(NC(=O)CCS(=O)(=O)c2nc(-c3cccs3)cc(C(F)(F)F)n2)s1	-8	-2	50*	2	9	-6	109*	54*
Cc1ccc(NC(=O)c2cc(N3CCOCC3)nc3ccccc23)cc1	-48	1	0	4	12	-26	·	·
O=C(Nc1nc2ccccc2c(=O)s1)c1ccco1	-29	0	30*	·	·	-19	27	-17
CCCC(=O)c1c[nH]c(C(=O)NCc2cccnc2)c1	10	0	-1	·	-4	8	·	·
O=C(NNC1=C(C(=O)C(F)(F)F)CCC1)c1cccnc1	-16	2	-7	·	3	-7	·	·
CCCCNC(=O)c1onc(CSc2cccc(F)c2)c1C(=O)O	-23	1	-3	17	17	-27	·	·
Cc1cc(C(=O)CN2C(=O)NC3(CCCC3)C2=O)c(C)n1-c1ccc2c(c1)OCO2	-6	1	-2	-4	-1	10	·	·
CC(C)N(C(=O)COC(=O)c1ccccc1C(=O)c1ccc(Cl)c([N+](=O)[O-])c1)C(C)C	-4	-1	31*	·	-3	3	60*	46*
O=C(Nc1ccccc1)c1nnsc1S(=O)c1ccc(Cl)cc1 (configuration not stated)	-39	-3	49*	7	5	-22	111*	6
Cc1cc(C)c(C(=O)Nc2ccc(Br)c(C(F)(F)F)c2)c(C)c1	-34	1	29*	30*	28*	-20	53*	2
Cc1ccc(-n2ncc(Br)c(Br)c2=O)cc1	15	2	103*	·	-6	-7	117*	37
Cc1cccc(N=C2NC(=O)/C(=C/c3cccn3C)S2)c1C	-19	1	36*	·	·	-20	16	14
COC(=O)CNC(c1ccccc1)c1cc(Br)ccc1NC(=O)OCc1ccccc1 (configuration not stated)	-12	4	-8	10	14	-24	·	·
CC(=O)n1cc(N(C(=O)CCl)c2ccccc2)c2ccccc21	16	0	42*	·	·	12	100*	40
COc1cccc(NC(=O)C2CCCCC2)c1	24	1	-14	4	-2	-16	·	·
O=C(Nc1ccc(F)cc1)c1nn(-c2ccccc2)c(=O)cc1Cl	63*	-3	45*	·	-11	53*	75*	71*
Nc1ccn([C@@H]2O[C@H](CO)[C@@H](O)C2O)c(=O)n1 (some centres not stated)	-4	0	5	·	3	9	·	·
CCCCn1c(N)c(N(CC)C(=O)C(c2ccccc2)c2ccccc2)c(=O)[nH]c1=O	-1	1	-9	·	2	8	·	·
Cc1ccc(NN2C(=O)C=C(c3ccc(Cl)cc3)C2=O)cc1	16	-3	31*	0	-3	25	92*	21
